Experimental data pooled from the literature.
Target: Tyrosine-protein kinase ITK/TSK (ITK, Homo sapiens, UniProt Q08881)
One construct used (Q08881 1-620): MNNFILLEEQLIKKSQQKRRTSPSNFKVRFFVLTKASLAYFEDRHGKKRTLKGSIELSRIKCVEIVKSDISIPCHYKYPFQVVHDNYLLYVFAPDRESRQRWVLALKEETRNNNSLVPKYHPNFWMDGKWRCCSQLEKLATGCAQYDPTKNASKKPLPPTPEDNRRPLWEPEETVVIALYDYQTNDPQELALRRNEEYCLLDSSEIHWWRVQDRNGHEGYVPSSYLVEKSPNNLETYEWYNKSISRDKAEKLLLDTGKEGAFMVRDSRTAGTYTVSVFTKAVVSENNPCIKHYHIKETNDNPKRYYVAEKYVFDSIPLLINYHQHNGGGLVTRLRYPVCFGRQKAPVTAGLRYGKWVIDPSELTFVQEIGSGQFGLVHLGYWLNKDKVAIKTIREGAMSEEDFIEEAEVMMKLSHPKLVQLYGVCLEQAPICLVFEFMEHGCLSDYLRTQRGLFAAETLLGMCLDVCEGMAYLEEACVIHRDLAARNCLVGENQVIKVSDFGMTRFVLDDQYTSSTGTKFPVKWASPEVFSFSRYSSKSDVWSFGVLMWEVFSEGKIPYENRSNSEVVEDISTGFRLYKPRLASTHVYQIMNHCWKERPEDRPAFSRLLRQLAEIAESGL

Structure (SMILES)	test	conditions	measurement	value
Nc1ncc(-c2nc(N3CCOCC3)nc(N3CCOCC3)n2)c(C(F)F)n1	binding, competition with immobilised ligand	10 µM	remaining binding	44%
Cc1nn(C)cc1-c1nc2c(N3CCN(Cc4ccc(Cl)cc4)CC3)c(Cl)cnc2[nH]1	binding, competition with immobilised ligand	1 µM	remaining binding	100%
COc1ncccc1-c1cnn2ccc(N3CCN(C(=O)OC(C)C)CC3)nc12	binding, competition with immobilised ligand	1 µM	remaining binding	100%
N#CC1(c2ccccn2)CCN(Cc2cc(C(=O)O)c(=O)n3ccccc23)CC1	cell-free assay, competition with immobilised ligand	1 µM	remaining binding	100%
CC(C)(C)c1cc(C=C(C#N)C#N)cc(Br)c1O	enzyme activity, inhibitor	0.5 µM	remaining activity	98.4%
Cn1cc(-c2cc(F)cc(N3CCn4c(cc5c4CCCC5)C3=O)c2CO)cc(Nc2ccc(N3CCN(C4COC4)CC3)cn2)c1=O	enzyme activity, inhibitor	0.1 µM	inhibition	4%
Cn1cncc1[C@@](O)(COc1ccc(C#N)cc1-c1ccc(OC(F)(F)F)cc1)c1ccc(C#N)cc1	cell-free assay, competition with immobilised ligand	1 µM	remaining binding	100%
O=c1[nH]c2ccccc2n1C1CCN(Cc2ccc(-c3[nH]c4cc5ncnc5cc4nc3-c3ccccc3)cc2)CC1	cell-free assay	0.5 µM	remaining signal	99.8%
Cn1cc(-c2cccc(N3CCc4c(sc5c4CC(C)(C)C5)C3=O)c2CO)cc(Nc2ccncn2)c1=O	enzyme activity, inhibitor	1 µM	inhibition	6%
